A short description of data set [1]: Stability of the compound in DMSO/deionized water post nanoparticle formation after 3 weeks. Particulars: 504 h. It counts as physicochemical.
Data set [2] has as its system HL-60. Put plainly: Induction of apoptosis in human HL60 cells assessed as late apoptotic cells at 2 uM after 24 hrs by Annexin V-PE/7AAD staining based flow cytometry (reference value: 3.64%). The data set is classed as functional. A general note: In flow cytometry, cells or beads pass a laser one at a time.
The subject of data set [3] is HL-60. Description: Induction of apoptosis in human HL60 cells assessed as early apoptotic cells at 2 uM after 24 hrs by Annexin V-PE/7AAD staining based flow cytometry (reference value: 4.42%). It counts as functional.
The subject of data set [4] is HL-60. Description: Induction of apoptosis in human HL60 cells assessed as necrotic cells at 2 uM after 24 hrs by Annexin V-PE/7AAD staining based flow cytometry (reference value: 1.08%). It counts as functional.
In data set [5] the test system is HL-60. Put plainly: Growth inhibition of human HL60 cells at 20 uM after 48 hrs by MTT assay relative to control. It counts as functional. The note with it: HL-60, 48 h, read-out: GI. In general terms: Tetrazolium dyes change colour on reduction, which living cells bring about.
Data set [6] relates to HL-60. Put plainly: Growth inhibition of human HL60 cells at 2.5 uM after 48 hrs by MTT assay relative to control. The data set is classed as functional. Particulars: HL-60, 48 h, read-out: GI.
Data set [7] concerns HL-60. Put plainly: Growth inhibition of human HL60 cells at 5 uM after 48 hrs by MTT assay relative to control. It counts as functional. The note with it: HL-60, 48 h, read-out: GI.
Data set [8] relates to HL-60. Put plainly: Growth inhibition of human HL60 cells at 0.63 uM after 48 hrs by MTT assay relative to control. It counts as functional. Particulars: HL-60, 48 h, read-out: GI.
The subject of data set [9] is HL-60. Put plainly: Growth inhibition of human HL60 cells at 10 uM after 48 hrs by MTT assay relative to control. The data set is classed as functional. The note with it: HL-60, 48 h, read-out: GI.
Data set [10] relates to HL-60. Description: Growth inhibition of human HL60 cells at 1.25 uM after 48 hrs by MTT assay relative to control. Particulars: HL-60, 48 h, read-out: GI. The data set is classed as functional.
Data set [11] relates to HL-60. Put plainly: Growth inhibition of human HL60 cells after 48 hrs by MTT assay. It counts as functional, cell-based. The note with it: HL-60, 48 h. A digest of the protocol: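 HL-60 human promyelocytic leukemia cells; proliferation inhibition of the cells measured and reported as IC50; values are mean ± SE of at least three independent experiments.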
The test system of data set [12] is HL-60. Put plainly: Induction of apoptosis in human HL60 cells assessed as live cells at 2 uM after 24 hrs by Annexin V-PE/7AAD staining based flow cytometry (reference value: 90.9%). The data set is classed as functional.
For data set [13], the system named is HL-60. Put plainly: Growth inhibition of human HL60 cells at 40 uM after 48 hrs by MTT assay relative to control. The data set is classed as functional. Particulars: HL-60, 48 h, read-out: GI.
Data set [14] addresses Serine/threonine-protein kinase mTOR (Homo sapiens) (UniProt P42345). Description: Inhibition of mTOR in human HL60 cells assessed as reduction in P70S6K phosphorylation at Thr389-residue up to 10 uM after 24 hrs by Western blot method. It counts as cell-based. A digest of the protocol: (§1)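 HL-60 cells treated at different concentrations; lysates probed with specific antibodies against procaspase-3, cleaved caspase-9, PARP, Bcl-2, phospho-P70S6K and phospho-Akt; actin used as loading control.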
Background: A western blot detects proteins with antibodies after separation by electrophoresis.

The subject of data set [15] is HL-60. Description: Induction of apoptosis in human HL60 cells assessed as downregulation of procaspase-3 expression after 24 hrs by Western blot method. It counts as functional, cell-based. The gist of the method: as §1
Data set [16] deals with HL-60. Description: Induction of apoptosis in human HL60 cells assessed as necrotic cells at 10 uM after 24 hrs by Annexin V-PE/7AAD staining based flow cytometry (reference value: 1.08%). The data set is classed as functional.
Data set [17] deals with HL-60. Description: Induction of apoptosis in human HL60 cells assessed as live cells at 10 uM after 24 hrs by Annexin V-PE/7AAD staining based flow cytometry (reference value: 90.9%). The data set is classed as functional.
Data set [18] concerns HL-60. Description: Induction of apoptosis in human HL60 cells assessed as PARP cleavage up to 10 uM after 24 hrs by Western blot method. The data set is classed as functional, cell-based. A digest of the protocol:
as §1

The species entered for another data set is Homo sapiens. Description: Inhibition of PI3K in human HL60 cells assessed as reduction in Akt phosphorylation at Ser473-residue up to 10 uM after 24 hrs by Western blot method. It counts as cell-based. A digest of the protocol: as §1
In data set [19] the test system is HL-60. Put plainly: Induction of apoptosis in human HL60 cells assessed as downregulation of Bcl2 expression up to 10 uM after 24 hrs by Western blot method. The data set is classed as functional, cell-based. The gist of the method:
as §1

In data set [20] the test system is HL-60. Description: Induction of apoptosis in human HL60 cells assessed as late apoptotic cells at 10 uM after 24 hrs by Annexin V-PE/7AAD staining based flow cytometry (reference value: 3.64%). It counts as functional.
Data set [21] concerns HL-60. Put plainly: Induction of apoptosis in human HL60 cells assessed as caspase-9 cleavage after 24 hrs by Western blot method. It counts as functional, cell-based. The gist of the method:
as §1

Data set [22] relates to HL-60. Description: Induction of apoptosis in human HL60 cells assessed as early apoptotic cells at 10 uM after 24 hrs by Annexin V-PE/7AAD staining based flow cytometry (reference value: 4.42%). The data set is classed as functional.

Calls of active or inactive are those of the source. The calls are words filed in the database; no cut-off is given here.

As a reminder, the IC50 is the concentration needed to halve the response being measured. A higher IC50 goes with a need for much substance. In the case of `C[C@H]1[C@H](C)CC[C@]2(C(=O)N3CCNCC3)CC[C@]3(C)C(=CC[C@@H]4[C@@]5(C)Cc6cn[nH]c6C(C)(C)[C@@H]5CC[C@]43C)[C@H]12`, the Stability result in data set [1] was “Stable”. In addition, the Activity with HL-60 [2] was 3.89%; in the data set on HL-60 [3], 19.1%; with HL-60 [4], 0.439%; in the data set with HL-60 [12], 76.5%. Besides, the inhibition of growth at 20 µM in the data set with HL-60 [5] worked out at 93.5%. In the data set on HL-60 [6], the inhibition of growth at 2.5 µM was found to be 86%. Further, the inhibition of growth at 5 µM with HL-60 [7] came to 91.6%. Further, in the data set with HL-60 [8], the inhibition of growth at 0.63 µM was found to be 14.7%. For the same compound, the inhibition of growth at 10 µM in the data set on HL-60 [9] was determined as 95%. The inhibition of growth at 1.25 µM with HL-60 [10] was determined as 66.4%. This compound also returned an IC50 in the data set with HL-60 [11] of 0.91 µM. In the data set with HL-60 [13], the inhibition of growth at 40 µM was determined as 94%.

With `C[C@H]1[C@H](C)CC[C@]2(C(=O)O)CC[C@]3(C)C(=CC[C@@H]4[C@@]5(C)Cc6c[nH]nc6C(C)(C)[C@@H]5CC[C@]43C)[C@H]12`, the inhibition of growth at 20 µM in the data set with HL-60 [5] stood at 93.2%. Also, the inhibition result (in data set [14]; in the data set listed under Homo sapiens) was “Active” throughout. The inhibition of growth at 2.5 µM in the data set on HL-60 [6] turned out to be 8.55%. Besides, in the data set on HL-60 [7], the inhibition of growth at 5 µM is 16.3%. Besides, the inhibition of growth at 0.63 µM with HL-60 [8] came out at 5.36%. Further, the inhibition of growth at 10 µM in the data set on HL-60 [9] amounted to 79.5%. Further, the inhibition of growth at 1.25 µM in the data set with HL-60 [10] turned out to be 7.54%. Moreover, the Activity result was “Dose-dependent effect” with HL-60 [15]; 0.231% in the data set on HL-60 [16]; 76.3% in the data set with HL-60 [17]; 3.98% in the data set with HL-60 [20]; “Dose-dependent effect” in the data set with HL-60 [21]; 19.5% in the data set with HL-60 [22]. This compound yielded a 50% inhibitory concentration (IC50) in the data set with HL-60 [11] of 6.26 µM. Further, the inhibition of growth at 40 µM in the data set with HL-60 [13] came out at 94.7%. For the same compound, the outcome in the data set with HL-60 [18] and with HL-60 [19] was Active.
